Results from ChEMBL document CHEMBL3102735, “Enhancing the pharmacodynamic profile of a class of selective COX-2 inhibiting nitric oxide donors” (Bioorg Med Chem, 2014).

Assays:
Mus musculus [1] = assay: Antihyperalgesic activity in Swiss albino mouse assessed as reduction in carrageenan-induced inflammation at 40 mg/kg, po after 60 mins relative to control; type: functional; parameters: scale not given: the % may be the effect or the level left
[2] = Oral bioavailability in Wistar rat at 10 mg/kg by LC-MS/MS analysis; type: ADME, organism-based; conditions: in vivo
In short: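 Male Han Wistar rats, three per route, single 10 mg/kg/5 mL dose iv or po in 5% DMSO, 5% Cremophor EL, 0.1% Tween 80 in 150 mM phosphate buffer pH 7. Jugular-vein blood sampled, plasma methanol-precipitated, parent and hydroxy metabolite quantified by LC–MS/MS in positive ESI MRM mode (LLOQ 1–15 ng/mL).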

[3] = Stability of the compound in simulated gastric fluid assessed as compound remaining at pH 1.5 after 120 mins by LC-MS/MS analysis; type: physicochemical; conditions: read-out: Stability
In short: (§1)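 1 mM DMSO stock added to 0.01 M PBS (pH 7.4) or 0.05 M simulated gastric fluid without pepsin (pH 1.5 with HCl); incubated in hybridisation oven; aliquots at 0, 30, 60, 120 min quenched with ice-cold acetonitrile containing internal standard; parent remaining (%) measured.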

[4] = Stability of the compound in phosphate buffer saline assessed as compound remaining at pH 7.4 after 60 mins by LC-MS/MS analysis; type: physicochemical; conditions: read-out: Stability; in short: as §1
[5] = molecular target: T1, Prostaglandin G/H synthase 2 (Mus musculus, UniProt Q05769); assay: Inhibition of LPS-induced COX-2 in mouse J774 cells using arachidonic acid as substrate assessed as inhibition of prostaglandin E2 production preincubated for 15 mins followed by substrate addition measured after 30 mins by RIA; type: cell-based
T1 sequence (Q05769 whole entry): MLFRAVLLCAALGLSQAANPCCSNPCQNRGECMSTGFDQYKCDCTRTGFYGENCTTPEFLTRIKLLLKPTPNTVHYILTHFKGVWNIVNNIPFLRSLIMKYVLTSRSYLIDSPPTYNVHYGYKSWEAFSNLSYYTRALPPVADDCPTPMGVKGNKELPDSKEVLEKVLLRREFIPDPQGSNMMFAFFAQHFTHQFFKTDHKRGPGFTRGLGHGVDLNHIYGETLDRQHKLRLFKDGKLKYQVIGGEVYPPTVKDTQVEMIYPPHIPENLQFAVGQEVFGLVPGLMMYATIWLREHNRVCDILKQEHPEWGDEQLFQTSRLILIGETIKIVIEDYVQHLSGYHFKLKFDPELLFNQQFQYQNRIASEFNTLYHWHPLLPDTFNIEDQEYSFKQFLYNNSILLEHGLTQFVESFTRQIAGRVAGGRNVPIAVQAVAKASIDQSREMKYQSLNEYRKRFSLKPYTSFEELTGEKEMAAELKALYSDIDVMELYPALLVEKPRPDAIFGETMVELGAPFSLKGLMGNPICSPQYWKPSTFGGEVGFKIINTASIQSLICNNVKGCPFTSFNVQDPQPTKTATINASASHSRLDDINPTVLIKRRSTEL

[6] = Metabolic stability in Sprague-Dawley rat plasma assessed as compound remaining after 30 mins by LC-MS/MS analysis; type: ADME, cell-free; conditions: read-out: Stability
In short: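 Compound (12 µL of 1 mM DMSO solution into 588 µL medium) incubated in PBS pH 7.4, pepsin-free SGF pH 1.5, or EDTA rat plasma. Aliquots taken at 0, 30, 60, 120 min and quenched with ice-cold acetonitrile containing internal standard; parent remaining as percent.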

Mus musculus [7] = assay: Antihyperalgesic activity in Swiss albino mouse assessed as reduction in carrageenan-induced inflammation at 20 mg/kg, po after 120 mins relative to control; type: functional; parameters: scale not given: the % may be the effect or the level left
[8] = molecular target: T2, Prostaglandin G/H synthase 1 (Mus musculus) (UniProt P22437); assay: Inhibition of COX-1 in mouse J774 cells using arachidonic acid as substrate assessed as inhibition of prostaglandin E2 production at 10 uM preincubated for 15 mins followed by substrate addition measured after 30 mins by RIA; type: cell-based
T2 sequence (whole entry): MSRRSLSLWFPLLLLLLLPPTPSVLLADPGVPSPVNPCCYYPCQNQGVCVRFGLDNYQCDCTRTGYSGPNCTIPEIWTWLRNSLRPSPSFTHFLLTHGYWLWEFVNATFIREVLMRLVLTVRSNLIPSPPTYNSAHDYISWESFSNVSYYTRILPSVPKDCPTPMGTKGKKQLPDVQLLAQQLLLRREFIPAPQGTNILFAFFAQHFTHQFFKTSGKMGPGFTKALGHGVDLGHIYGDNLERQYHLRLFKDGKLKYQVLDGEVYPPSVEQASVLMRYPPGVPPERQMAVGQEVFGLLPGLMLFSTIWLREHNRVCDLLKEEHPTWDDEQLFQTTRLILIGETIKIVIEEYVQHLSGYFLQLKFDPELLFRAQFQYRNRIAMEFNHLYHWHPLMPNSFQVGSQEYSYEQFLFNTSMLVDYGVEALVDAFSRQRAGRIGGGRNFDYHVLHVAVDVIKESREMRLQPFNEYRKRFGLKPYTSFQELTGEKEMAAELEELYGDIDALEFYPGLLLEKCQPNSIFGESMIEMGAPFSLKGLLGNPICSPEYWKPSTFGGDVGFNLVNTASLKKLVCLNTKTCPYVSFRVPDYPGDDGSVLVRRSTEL
In short: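 J774 murine macrophages pretreated 15 min with compound (10 µM; lower concentrations 0.01–1 µM where needed), then incubated 30 min at 37 °C with 15 µM arachidonic acid; supernatant PGE2 measured by RIA. Triplicate wells, mean of three experiments of percent inhibition versus control; IC50 by sigmoidal fit.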

Mus musculus [9] = assay: Analgesic activity in Swiss albino mouse assessed as reduction of acetic acid-induced writhing at 40 mg/kg, po measured every 10 mins after 5 mins of administration relative to control; type: functional; parameters: scale not given: the % may be the effect or the level left
In short: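 Male Swiss albino mice (23–25 g), compound given orally in CMC vehicle; writhing induced by 0.6% acetic acid (10 mL/kg) ip. Stretching movements counted for 10 min, starting 5 min after administration; percent reduction versus CMC-treated animals.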

bioavailability [2]: 24%
remaining at 2 h [3]: 100%
remaining at 1 h [4]: 100%
IC50 [5]: 249 nM
remaining at 0.5 h [6]: 100%
inhibition [8]: 9%
Structure (SMILES): Cc1c(CC(=O)NCCO[N+](=O)[O-])cc(-c2ccc(S(C)(=O)=O)cc2)n1-c1ccc(F)cc1
Activity (Mus musculus [1]): 60%
Activity (Mus musculus [7]): 0%
Activity (Mus musculus [9]): 75%
